Laboratory results from ChEMBL document CHEMBL1212762, “In vivo activity of ceftobiprole in murine skin infections due to Staphylococcus aureus and Pseudomonas aeruginosa” (Antimicrob Agents Chemother, 2010).

Assays:
Pseudomonas aeruginosa [1] = assay: Antimicrobial activity against Pseudomonas aeruginosa OC 4351 infected in immunocompromized SKH1 mouse assessed as lesion volume at 6.2 mg/kg/day, sc measured after 48 hrs postinfection (reference value: 2234 mm3); format: functional; conditions: route subcutaneous
Pseudomonas aeruginosa [2] = assay: Antimicrobial activity against Pseudomonas aeruginosa OC 4351 infected in immunocompromized SKH1 mouse assessed as lesion volume at 25 mg/kg/day, sc measured after 48 hrs postinfection (reference value: 2234 mm3); format: functional; conditions: route subcutaneous
Pseudomonas aeruginosa [3] = assay: Antimicrobial activity against Pseudomonas aeruginosa OC 4354 infected in immunocompromized SKH1 mouse assessed as lesion volume at 100 mg/kg/day, sc measured after 48 hrs postinfection (reference value: 2195 mm3); format: functional; conditions: route subcutaneous
Pseudomonas aeruginosa [4] = assay: Antimicrobial activity against Pseudomonas aeruginosa OC 4351 infected in immunocompromized SKH1 mouse assessed as log change in bacterial colony forming units at 25 mg/kg/day, sc; format: functional; conditions: route subcutaneous
In short: (§1)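 Female SKH1 hairless mice made neutropenic with ip cyclophosphamide (150 mg/kg 5 days and 100 mg/kg 1 day before infection). 0.2 ml s.c. Cytodex bead (0.1% vol/vol) inoculum in BHI: OC 4351 left flank, OC 4354 right flank. Drug s.c. at 1, 3, 25, 27 h postinfection. Killed at 48 h; skin homogenised in saline, plated on TSA 18 h 37°C; Δlog CFU/g versus inoculum. 5 mice/dose, run twice.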

Pseudomonas aeruginosa [5] = assay: Antimicrobial activity against Pseudomonas aeruginosa OC 4351 infected in immunocompromized SKH1 mouse assessed as log change in bacterial colony forming unit at 100 mg/kg/day, sc; format: functional; conditions: route subcutaneous; in short: as §1
Pseudomonas aeruginosa [6] = assay: Antimicrobial activity against Pseudomonas aeruginosa OC 4354 infected in immunocompromized SKH1 mouse assessed as log change in bacterial colony forming unit at 6.2 mg/kg/day, sc; format: functional; conditions: route subcutaneous; in short: as §1
Pseudomonas aeruginosa [7] = assay: Antimicrobial activity against Pseudomonas aeruginosa OC 4354 infected in immunocompromized SKH1 mouse assessed as log change in bacterial colony forming unit at 25 mg/kg/day, sc; format: functional; conditions: route subcutaneous; in short: as §1
Pseudomonas aeruginosa [8] = assay: Antimicrobial activity against Pseudomonas aeruginosa OC 4354 infected in immunocompromized SKH1 mouse assessed as log change in bacterial colony forming unit at 100 mg/kg/day, sc; format: functional; conditions: route subcutaneous; in short: as §1
[9] = fT>MIC in Staphylococcus aureus Smith OC 4172 infected sc dosed SKH1 mouse at 50 mg/kg, sc administered twice at 1 and 3 hrs after infection; format: functional; conditions: route subcutaneous
[10] = fT>MIC in Staphylococcus aureus OC 8525 infected sc dosed SKH1 mouse at 50 mg/kg, sc administered twice at 1 and 3 hrs after infection; format: functional; conditions: route subcutaneous
[11] = fT>MIC in Staphylococcus aureus OC 8525 infected sc dosed SKH1 mouse administered in 24 hrs dosing interval; format: functional
In short: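 Plasma levels came from female hairless SKH1 mice given single s.c. doses at the nape 24 h after flank s.c. infection with Cytodex beads. S. aureus work used immunocompetent mice. P. aeruginosa work used mice made neutropenic with cyclophosphamide i.p., 150 mg/kg at day −5 and 100 mg/kg at day −1. Drug assayed by HPLC with diode-array detection. Noncompartmental analysis.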

[12] = fT>MIC in Pseudomonas aeruginosa OC 4351 infected sc dosed SKH1 mouse administered in 24 hrs dosing interval; format: functional
[13] = Half life in immunocompromized SKH1 mouse skin at 50 mg/kg, sc; format: ADME, organism-based, Zone of skin; parameters: dose 50 mg/kg, route subcutaneous
In short: (§2)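 Female SKH1 hairless mice, immunocompetent or cyclophosphamide-neutropenic, infected s.c. with MRSA OC 8525 or P. aeruginosa OC 4354 on the Cytodex beads (left flank), sterile beads on the right. Single dose 24 h later: s.c. at the nape, or linezolid 50 mg/kg oral. Plasma and skin (DMSO homogenate) sampled over time, HPLC with diode array.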

Plasma [14] = assay: fCmax in immunocompromized SKH1 mouse plasma at 50 mg/kg, sc; format: ADME, organism-based; parameters: dose 50 mg/kg, route subcutaneous; conditions: in vivo; in short: as §2
Zone of skin [15] = assay: fCmax in Staphylococcus aureus infected […] SKH1 mouse skin at 50 mg/kg, sc; format: ADME, organism-based; parameters: dose 50 mg/kg, route subcutaneous; conditions: in vivo
Zone of skin [16] = assay: fAUC (0-infinity) in immunocompromized SKH1 mouse skin at 50 mg/kg, sc; format: ADME, organism-based; parameters: dose 50 mg/kg, route subcutaneous; conditions: in vivo; in short: as §2
Zone of skin [17] = assay: fAUC (0-infinity) in Staphylococcus aureus infected immunocompromized SKH1 mouse skin at 50 mg/kg, sc; format: ADME, organism-based; parameters: dose 50 mg/kg, route subcutaneous; conditions: in vivo
[18] = Protein binding in mouse plasma; format: ADME, cell-free; conditions: read-out: PPB (converted)
[19] = Half life in Staphylococcus aureus infected immunocompetent SKH1 mouse skin at 50 mg/kg, sc; format: ADME, organism-based, Zone of skin; parameters: dose 50 mg/kg, route subcutaneous; in short: as §2
[20] = Tmax in immunocompetent SKH1 mouse plasma at 50 mg/kg, sc; format: ADME, organism-based; parameters: dose 50 mg/kg, route subcutaneous; in short: as §2
Plasma [21] = assay: fCmax in immunocompetent SKH1 mouse plasma at 50 mg/kg, sc; format: ADME, organism-based; parameters: dose 50 mg/kg, route subcutaneous; conditions: in vivo; in short: as §2
Zone of skin [22] = assay: fCmax in Staphylococcus aureus infected immunocompetent SKH1 mouse skin at 50 mg/kg, sc; format: ADME, organism-based; parameters: dose 50 mg/kg, route subcutaneous; conditions: in vivo; in short: as §2
Zone of skin [23] = assay: fAUC (0-infinity) in Staphylococcus aureus infected immunocompetent SKH1 mouse skin at 50 mg/kg, sc; format: ADME, organism-based; parameters: dose 50 mg/kg, route subcutaneous; conditions: in vivo; in short: as §2
Staphylococcus aureus [24] = assay: Antimicrobial activity against methicillin-susceptible Staphylococcus aureus Smith OC 4172 infected in SKH1 mouse assessed as log change in bacterial colony forming unit per gram of skin tissue at 25 mg/kg/day, sc (reference value: 1.6 deltalog CFU); format: functional; conditions: route subcutaneous
In short: (§3)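 Female hairless immunocompetent SKH1 mice were anaesthetised and injected s.c. with 0.2 ml Cytodex bead inoculum (0.1% vol/vol beads in BHI; 6.7–7.0 log10 CFU/mouse): MSSA OC 4172 in the left flank, MRSA OC 8525 in the right. Drug was given at 1, 3, 25 and 27 h post-infection. At 48 h, flank lesions were excised, weighed and homogenised in saline, then plated on TSA (18 h, 37°C). The value is Δlog CFU/g versus the inoculum, from 5 mice/dose, run twice and pooled.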

Staphylococcus aureus [25] = assay: Antimicrobial activity against methicillin-resistant Staphylococcus aureus OC 8525 infected in SKH1 mouse assessed as log change in bacterial colony forming unit per gram of skin tissue at 1.6 mg/kg/day, sc (reference value: 0.8 deltalog CFU); format: functional; conditions: route subcutaneous; in short: as §3
Staphylococcus aureus [26] = assay: Antimicrobial activity against methicillin-resistant Staphylococcus aureus OC 8525 infected immunocompetent SKH1 mouse assessed as lesion volume at 1.6 mg/kg/day, sc measured after 48 hrs postinfection (reference value: 1535 mm3); conditions: route subcutaneous
Staphylococcus aureus [27] = assay: Antimicrobial activity against methicillin-resistant Staphylococcus aureus OC 8525 infected immunocompetent SKH1 mouse assessed as lesion volume at 6.2 mg/kg/day, sc measured after 48 hrs postinfection (reference value: 1535 mm3); conditions: route subcutaneous
Staphylococcus aureus [28] = assay: Antimicrobial activity against methicillin-resistant Staphylococcus aureus OC 8525 infected immunocompetent SKH1 mouse assessed as lesion volume at 100 mg/kg/day, sc measured after 48 hrs postinfection (reference value: 1535 mm3); conditions: route subcutaneous
Staphylococcus aureus [29] = assay: Antimicrobial activity against methicillin-susceptible Staphylococcus aureus Smith OC 4172 infected immunocompetent SKH1 mouse assessed as lesion volume at 100 mg/kg/day, sc measured after 48 hrs postinfection (reference value: 1181 mm3); conditions: route subcutaneous

`Nc1nc(/C(=N/O)C(=O)N[C@@H]2C(=O)N3C(C(=O)O)=C(/C=C4\CCN([C@@H]5CCNC5)C4=O)CS[C@H]23)ns1` [CEFTOBIPROLE] gave an Activity (Pseudomonas aeruginosa [1]) of 847 mm3, an Activity (Pseudomonas aeruginosa [2]) of 552 mm3 and an Activity (Pseudomonas aeruginosa [3]) of 373 mm3. It also gave a deltalog10CFU (Pseudomonas aeruginosa [4]) of -0.9, a deltalog10CFU (Pseudomonas aeruginosa [5]) of -1.1 and a deltalog10CFU (Pseudomonas aeruginosa [6]) of -0.4. The deltalog10CFU (Pseudomonas aeruginosa [7]) was -1.3, the deltalog10CFU (Pseudomonas aeruginosa [8]) was -1.4 and the “fT>MIC” value [9] was over 4 h. The “fT>MIC” value [10] was 3.3 h, the “fT>MIC” value [11] was 13.8% and the “fT>MIC” value [12] was 9.1%. The half-life [13] was 30 min, the fCmax (Plasma [14]) was 69 µg/mL and the fCmax (Zone of skin [15]) was 9 µg/g. The fAUC (Zone of skin [16]) was 690 µg·min/mL, the fAUC (Zone of skin [17]) was 704 µg·min/mL and the fraction unbound [18] was 0.84. It also gave a half-life [19] of 15 min, a Tmax [20] of 7.5 min and a fCmax (Plasma [21]) of 66 µg/mL. It also gave a fCmax (Zone of skin [22]) of 13 µg/g, a fAUC (Zone of skin [23]) of 652 µg·min/mL and a deltalog10CFU (Staphylococcus aureus [24]) of 1.5. For the same compound, the deltalog10CFU (Staphylococcus aureus [25]) was 0.3, the Activity (Staphylococcus aureus [26]) was 1058 mm3 and the Activity (Staphylococcus aureus [27]) was 896 mm3. For the same compound, the Activity (Staphylococcus aureus [28]) was 484 mm3 and the Activity (Staphylococcus aureus [29]) was 555 mm3.
